{"source": "ChEMBL document CHEMBL1811919", "about": "“Effects of β-glucosidase hydrolyzed products of harpagide and harpagoside on cyclooxygenase-2 (COX-2) in vitro” (Bioorg Med Chem, 2011)", "key": {"[1]": {"target": "T1, Prostaglandin G/H synthase 1 (Ovis aries) (UniProt P05979)", "T1 sequence (whole entry)": "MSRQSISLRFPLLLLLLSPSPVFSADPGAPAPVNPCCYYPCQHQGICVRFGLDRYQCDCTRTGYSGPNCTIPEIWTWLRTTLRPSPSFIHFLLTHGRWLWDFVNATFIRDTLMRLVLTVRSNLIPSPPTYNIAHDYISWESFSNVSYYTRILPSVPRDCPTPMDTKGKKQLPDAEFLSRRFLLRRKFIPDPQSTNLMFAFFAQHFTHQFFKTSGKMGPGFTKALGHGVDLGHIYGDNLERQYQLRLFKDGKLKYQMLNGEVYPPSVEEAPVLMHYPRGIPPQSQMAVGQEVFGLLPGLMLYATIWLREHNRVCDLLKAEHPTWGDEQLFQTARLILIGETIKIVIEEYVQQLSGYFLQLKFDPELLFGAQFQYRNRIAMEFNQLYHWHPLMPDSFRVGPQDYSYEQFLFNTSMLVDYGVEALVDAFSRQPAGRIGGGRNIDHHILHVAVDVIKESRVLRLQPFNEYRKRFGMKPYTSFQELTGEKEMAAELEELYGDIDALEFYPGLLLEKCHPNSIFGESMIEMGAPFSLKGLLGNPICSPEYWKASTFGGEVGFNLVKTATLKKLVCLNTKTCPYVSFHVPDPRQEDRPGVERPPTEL", "assay": "Inhibition of ovine COX1 at 2.5 to 100 uM incubated for 10 mins by enzyme immunoassay", "how_it_was_run": "(§1)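 Screening kit assay. Ovine COX-1 or human recombinant COX-2 with heme in reaction buffer, incubated with compound or DMSO for 10 min. Arachidonic acid added from a 10 mM stock, reaction 2 min at 37 °C. Stopped with 1 M HCl, then saturated SnCl2 for 5 min at room temperature. Prostaglandins quantified by EIA. Background from inactivated enzyme; DMSO taken as 100% activity. Mean ± SEM, Dunnett's test.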"}, "RAW264.7 [2]": {"tested_on": "RAW264.7", "assay": "Effect on basal COX-2 mRNA expression in mouse RAW264.7 cells at 20 uM by RT-PCR", "format": "functional, cell-based"}, "[3]": {"target": "T2, Prostaglandin G/H synthase 2 (Homo sapiens) (UniProt P35354)", "T2 sequence (whole entry)": "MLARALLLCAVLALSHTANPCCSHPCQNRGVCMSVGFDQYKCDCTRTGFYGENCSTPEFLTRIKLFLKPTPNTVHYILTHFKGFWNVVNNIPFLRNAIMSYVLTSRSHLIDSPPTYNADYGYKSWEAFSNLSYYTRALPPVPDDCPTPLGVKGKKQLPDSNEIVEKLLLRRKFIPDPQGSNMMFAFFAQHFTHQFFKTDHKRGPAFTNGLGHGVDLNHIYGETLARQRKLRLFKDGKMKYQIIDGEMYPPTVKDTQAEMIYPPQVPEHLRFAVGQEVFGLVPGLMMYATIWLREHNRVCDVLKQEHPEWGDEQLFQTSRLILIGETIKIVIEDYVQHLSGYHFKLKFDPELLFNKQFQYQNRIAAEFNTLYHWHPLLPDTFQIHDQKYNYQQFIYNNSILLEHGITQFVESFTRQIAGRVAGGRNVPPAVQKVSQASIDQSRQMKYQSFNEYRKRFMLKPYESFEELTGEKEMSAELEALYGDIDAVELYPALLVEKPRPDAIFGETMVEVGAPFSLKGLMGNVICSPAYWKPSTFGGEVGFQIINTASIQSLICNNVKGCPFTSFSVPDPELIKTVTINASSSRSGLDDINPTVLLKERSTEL", "assay": "Inhibition of human recombinant COX2 at 2.5 to 100 uM incubated for 10 mins by enzyme immunoassay", "how_it_was_run": "as §1"}, "RAW264.7 [4]": {"tested_on": "RAW264.7", "assay": "Inhibition of LPS-induced TNFalpha production in mouse RAW264.7 cells at 2.5 to 100 uM pre-incubated for 30 mins before LPS challenge measured 6 hrs post LPS challenge by ELISA", "format": "functional, cell-based", "how_it_was_run": "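RAW264.7 cells at 2 × 10⁵ per well pretreated with compound, dexamethasone or vehicle for 30 min, then co-incubated with LPS 100 ng/ml for a further 6 h before TNF-α measurement.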"}, "RAW264.7 [5]": {"tested_on": "RAW264.7", "assay": "Effect on basal COX-2 mRNA expression in mouse RAW264.7 cells at 100 uM by RT-PCR", "format": "functional, cell-based"}, "RAW264.7 [6]": {"tested_on": "RAW264.7", "assay": "Inhibition of LPS-induced nitric oxide production in mouse RAW264.7 cells at 2.5 to 100 uM pre-incubated for 20 mins before LPS challenge measured 18 hrs post LPS challenge by Griess method", "format": "functional, cell-based", "how_it_was_run": "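RAW264.7 cells at 2 × 10⁵ per well pretreated with compound, aminoguanidine or vehicle for 20 min, then co-incubated with LPS 1 µg/ml for a further 18 h. Supernatant mixed with Griess reagent (1% sulfanilamide, 0.1% naphthylethylenediamine) for nitrite read-out.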"}, "RAW264.7 [7]": {"tested_on": "RAW264.7", "assay": "Inhibition of LPS-induced COX-2 mRNA expression in mouse RAW264.7 cells at 100 uM pre-incubated for 3 hrs before LPS challenge measured 24 hrs post LPS challenge by RT-PCR", "format": "functional", "how_it_was_run": "(§2)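 RAW 264.7 cells seeded at 2 × 10⁵ per well and grown to confluence, treated with compound or vehicle for 3 h, then stimulated with LPS 1 µg/ml for 24 h. Total RNA extracted; SYBR real-time RT-PCR, 40 cycles of 95 °C 15 s / 60 °C 1 min, samples in duplicate. Quantified by 2^-ΔΔCt, normalized to β-actin, fold change relative to untreated cells. TPCK 20 µM positive control.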"}, "RAW264.7 [8]": {"tested_on": "RAW264.7", "assay": "Cytotoxicity against mouse RAW264.7 cells at 2.5 to 100 uM after 18 hrs by MTT assay", "format": "cell-based", "conditions": "raw264.7, 18 h", "how_it_was_run": "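RAW 264.7 murine macrophages in 96-well plates co-incubated with compound or vehicle for 18 h. MTT added to […] final, then 4 h further incubation with DMSO; formazan read at 570 nm. Toxic if MTT metabolism more than 20% below control.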"}, "[9]": {"target": "T1, Prostaglandin G/H synthase 1 (Ovis aries)", "conditions": "50 uM"}, "[10]": {"target": "T2, Prostaglandin G/H synthase 2 (Homo sapiens)", "assay": "(§3) Inhibition of human recombinant COX2 incubated for 10 mins by enzyme immunoassay", "how_it_was_run": "as §1"}, "[11]": {"target": "T3, Prostaglandin G/H synthase 2 (Homo sapiens, UniProt P35354)", "T3 sequence (P35354 whole entry)": "T2 sequence (whole entry)", "assay": "as §3", "how_it_was_run": "as §1"}, "RAW264.7 [12]": {"tested_on": "RAW264.7", "assay": "Inhibition of LPS-induced TNFalpha production in mouse RAW264.7 cells pre-incubated for 30 mins before LPS challenge measured 6 hrs post LPS challenge by ELISA", "format": "functional, cell-based", "how_it_was_run": "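RAW264.7 macrophages at 2 × 10⁵ cells/well, pretreated with test compound, dexamethasone or vehicle for 30 min, then co-incubated with LPS (100 ng/ml) for a further 6 h. Concentrations tested 2.5–100 μM.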"}, "RAW264.7 [13]": {"tested_on": "RAW264.7", "assay": "Inhibition of LPS-induced nitric oxide production in mouse RAW264.7 cells pre-incubated for 20 mins before LPS challenge measured 18 hrs post LPS challenge by Griess method", "format": "functional, cell-based", "how_it_was_run": "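RAW264.7 cells at 2 × 10⁵ cells/well, pretreated with test compound, aminoguanidine or vehicle for 20 min, then LPS co-incubation for a further 18 h. Supernatant mixed with Griess reagent (1% sulfanilamide plus 0.1% naphthylethylenediamine). Concentrations tested 2.5–100 μM.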"}, "RAW264.7 [14]": {"tested_on": "RAW264.7", "assay": "Inhibition of LPS-induced COX-2 mRNA expression in mouse RAW264.7 cells at 20 uM pre-incubated for 3 hrs before LPS challenge measured 24 hrs post LPS challenge by RT-PCR", "format": "functional", "how_it_was_run": "as §2"}}, "note": "The source made the active and inactive calls. The rule behind the calls is not given here.", "data": [{"smiles": "C[C@]1(O)C[C@@H](O)[C@]2(O)C=CO[C@@H](O[C@H]3O[C@H](CO)[C@@H](O)[C@H](O)[C@H]3O)[C@@H]21", "values": [{"measurement": "inhibition", "setting": "[1]", "result": "inactive"}, {"measurement": "Activity", "setting": "RAW264.7 [2]", "result": "inactive"}, {"measurement": "inhibition", "setting": "[3]", "result": "inactive"}, {"measurement": "inhibition", "setting": "RAW264.7 [4]", "result": "inactive"}, {"measurement": "Activity", "setting": "RAW264.7 [5]", "result": "inactive"}, {"measurement": "inhibition", "setting": "RAW264.7 [6]", "result": "inactive"}, {"measurement": "inhibition", "setting": "RAW264.7 [7]", "result": "inactive"}]}, {"smiles": "C[C@]1(O)C[C@@H](O)[C@]2(O)C=CO[C@@H](O[C@@H]3O[C@H](CO)[C@@H](O)[C@H](O)[C@H]3O)[C@@H]21", "note": "[HARPAGIDE]", "values": [{"measurement": "Activity", "setting": "RAW264.7 [8]", "result": "Non-toxic"}]}, {"smiles": "C[C@]1(OC(=O)/C=C/c2ccccc2)C[C@@H](O)[C@]2(O)C=CO[C@@H](O[C@@H]3O[C@H](CO)[C@@H](O)[C@H](O)[C@H]3O)[C@@H]21", "note": "[HARPAGOSIDE]", "values": [{"measurement": "inhibition", "setting": "[1]", "result": "inactive"}, {"measurement": "Activity", "setting": "RAW264.7 [2]", "result": "inactive"}, {"measurement": "inhibition", "setting": "[3]", "result": "inactive"}, {"measurement": "inhibition", "setting": "RAW264.7 [4]", "result": "inactive"}, {"measurement": "Activity", "setting": "RAW264.7 [5]", "result": "inactive"}, {"measurement": "Activity", "setting": "RAW264.7 [8]", "result": "Non-toxic"}, {"measurement": "inhibition", "setting": "RAW264.7 [6]", "result": "inactive"}, {"measurement": "inhibition", "setting": "RAW264.7 [7]", "result": "inactive"}]}, {"smiles": "CC(=O)Oc1ccccc1C(=O)O", "values": [{"measurement": "inhibition", "setting": "[9]", "result": "Active"}]}, {"smiles": "C[C@]1(O)C[C@@H](O)[C@](O)(CC=O)[C@@H]1C=O", "values": [{"measurement": "inhibition", "setting": "[1]", "result": "inactive"}, {"measurement": "Activity", "setting": "RAW264.7 [2]", "result": "inactive"}, {"measurement": "inhibition", "setting": "[10]", "result": "Dose-dependent effect"}, {"measurement": "IC50", "setting": "[11]", "result": 43.3, "unit": "µM"}, {"measurement": "inhibition", "setting": "RAW264.7 [4]", "result": "inactive"}, {"measurement": "Activity", "setting": "RAW264.7 [5]", "result": "inactive"}, {"measurement": "Activity", "setting": "RAW264.7 [8]", "result": "Non-toxic"}, {"measurement": "inhibition", "setting": "RAW264.7 [6]", "result": "inactive"}, {"measurement": "inhibition at 100 µM", "setting": "RAW264.7 [7]", "result": 47.6, "unit": "%"}]}, {"smiles": "N=C(N)NN", "values": [{"measurement": "inhibition", "setting": "RAW264.7 [12]", "result": "Active"}, {"measurement": "inhibition", "setting": "RAW264.7 [13]", "result": "Active"}]}, {"smiles": "Cc1ccc(S(=O)(=O)N[C@@H](Cc2ccccc2)C(=O)CCl)cc1", "note": "[TPCK]", "values": [{"measurement": "inhibition at 20 µM", "setting": "RAW264.7 [14]", "result": 59.5, "unit": "%"}]}, {"smiles": "C[C@@H]1C[C@H]2[C@@H]3CCC4=CC(=O)C=C[C@]4(C)[C@@]3(F)[C@@H](O)C[C@]2(C)[C@@]1(O)C(=O)CO", "values": [{"measurement": "inhibition", "setting": "RAW264.7 [12]", "result": "Active"}, {"measurement": "inhibition", "setting": "RAW264.7 [13]", "result": "Active"}]}]}
